From PubChem BioAssay
TRPC6 activator: mouse TRPC6 channel activation; Q61143; HEK293-TRPC6 membrane potential dye fluorescence; stronger effect = higher value; B-score at 10 µM; hit rate 0.13% among 310,000; AID 2550;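 active means B-score of the integrated fluorescence ratio above library mean plus 3 SD, and starting fluorescence ratio within library mean plus 5 SD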;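 further: higher score means more depolarization so channel activation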
TRPC4 agonist: activators of mouse TRPC4 channel | AID 2237 | Q9QUQ5 | HEK293 TRPC4beta/mu-opioid, Fluo4 calcium fluorescence; stronger effect = higher value | B-score at 10 µM | hit rate 0.49% among 310,000;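 active means B-score above 5 SD of library B-scores, and initial fluorescence ratio not above library mean plus 5 SD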;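 further: positive B-score marks a calcium rise read as TRPC4 activation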
Target sequence (Q9QUQ5 whole entry, looked up): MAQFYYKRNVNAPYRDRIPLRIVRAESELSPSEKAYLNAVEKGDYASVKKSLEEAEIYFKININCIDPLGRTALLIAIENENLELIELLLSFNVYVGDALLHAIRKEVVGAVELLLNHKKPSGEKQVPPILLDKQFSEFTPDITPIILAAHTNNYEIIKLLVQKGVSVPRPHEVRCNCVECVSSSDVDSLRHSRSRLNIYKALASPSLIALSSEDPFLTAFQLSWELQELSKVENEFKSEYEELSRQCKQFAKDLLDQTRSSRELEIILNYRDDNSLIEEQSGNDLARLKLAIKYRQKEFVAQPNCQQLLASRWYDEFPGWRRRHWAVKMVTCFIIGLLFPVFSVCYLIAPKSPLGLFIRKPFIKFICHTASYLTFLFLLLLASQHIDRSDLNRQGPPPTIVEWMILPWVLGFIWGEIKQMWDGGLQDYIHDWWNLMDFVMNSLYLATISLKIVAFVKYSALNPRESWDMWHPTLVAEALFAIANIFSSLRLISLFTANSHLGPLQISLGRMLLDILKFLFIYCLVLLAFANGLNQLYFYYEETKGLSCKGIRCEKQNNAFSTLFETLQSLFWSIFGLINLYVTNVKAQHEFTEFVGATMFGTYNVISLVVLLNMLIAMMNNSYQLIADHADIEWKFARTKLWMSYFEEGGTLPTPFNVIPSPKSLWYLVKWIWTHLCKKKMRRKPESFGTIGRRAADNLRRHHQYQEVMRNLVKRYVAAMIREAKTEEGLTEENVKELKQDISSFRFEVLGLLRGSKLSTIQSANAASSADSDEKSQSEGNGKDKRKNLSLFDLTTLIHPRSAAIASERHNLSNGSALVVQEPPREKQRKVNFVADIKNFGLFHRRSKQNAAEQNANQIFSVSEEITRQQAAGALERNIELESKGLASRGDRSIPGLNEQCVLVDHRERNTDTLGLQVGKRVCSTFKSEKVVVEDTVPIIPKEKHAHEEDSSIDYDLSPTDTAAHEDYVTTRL
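Material: TRPC4beta and mu-opioid receptor HEK293 stable cells | Incubation: 45 min room-temperature Fluo4 loading, 110 s read | Detection: Kinetic Fluo4 calcium fluorescence | Measure: Integrated baseline-normalised fluorescence ratio, converted to per-well B score | Benchmarks: Low control buffer alone, high control maximal DAMGO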
TRPC4 PAM: TRPC4 (mouse) allosteric potentiation; Q9QUQ5; HEK293 TRPC4beta/mu-opioid, DAMGO EC20, Fluo-4 Ca2+ flux; stronger effect = higher value; B-score at 10 µM; hit rate 0.42% among 310,000; AID 2227;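 active means B-score of calcium response area above 5 SD of library B-scores, with initial fluorescence ratio within 5 SD of library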;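 further: B-score of integrated fluorescence ratio over time as area under calcium response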
TRPC6 inhibitor: blocks the mouse TRPC6 cation channel. Q61143. HEK293-TRPC6, membrane potential dye, ACh-evoked depolarization; stronger effect = lower value. B-score at 10 µM. hit rate 1.1% among 310,000;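 active means B-score under library mean minus 3 SD, initial fluorescence not abnormally high, positive integrated signal ratio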;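 further: B-score derived from integrated fluorescence ratio over the kinetic read; more negative B-score means stronger inhibition of depolarization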
TRPC4 block: TRPC4 (mouse) channel inhibition; Q9QUQ5; HEK293 TRPC4beta/mu-opioid, DAMGO-evoked Fluo4 calcium flux; stronger effect = lower value; B-score at 10 µM; hit rate 0.39% among 300,000; AID 2247;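 active means B-score over 3 SD under the library average, no early fluorescence shift, positive overall ratio signal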
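Assay system: HEK293 cells with stable TRPC4beta plus mu-opioid receptor expression; Probe or stimulus: DAMGO in two steps, submaximal then maximal; Dosing: single-point compound dosing; Measured by: Fluo4 calcium-dye fluorescence, kinetic read; Read-out basis: B score from integrated Fluo4 fluorescence ratio.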
TRPC4 sel inh 2: second selectivity test of TRPC6 inhibitors: effect on mouse TRPC4; shares compounds with TRPC6 inhibitor; HEK293 TRPC4/MOR, membrane potential dye fluorescence; channel activated by saturating DAMGO dose; inhibition, % at 10 µM; hit rate 42% among 920;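 active means compounds whose fluorescence signal differed from control wells by over 3 SD, either direction, in both duplicate plates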
TRPC4 spec: tests whether TRPC6 inhibitors also affect mouse TRPC4; shares compounds with TRPC6 inhibitor; HEK293 TRPC4/mu-opioid, membrane potential fluorescence; activity change, negative = inhibition, % at 10 µM; hit rate 61% among 920;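 active means rise or fall in signal beyond 3 SD of buffer-only wells in both replicate plates, either sign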;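 further: integrated kinetic ratio of fluorescence range over baseline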
HEK293 MPD ctr 2-1: parental HEK293 nonspecific activity of TRPC6 inhibitors, second screen; shares compounds with TRPC6 inhibitor; parental HEK293 membrane potential dye fluorescence; maximal acetylcholine challenge after compound addition; signal change vs control, % at 10 µM; hit rate 31% among 920; AID 2779;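 active means membrane potential signal moving either way by over 3 SD of the maximum-effect control, in both duplicate plates, meaning non-specific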
HEK293 MPD ctr-1: parental HEK293 nonspecific activity of TRPC6 inhibitors; shares compounds with TRPC6 inhibitor; parental HEK293 membrane potential dye fluorescence; membrane potential signal change, % at 10 µM; hit rate 60% among 920;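 active means membrane potential signal shifting up or down by more than 3 SD of buffer-only wells, on both duplicate plates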
HEK293 MPD ctr-2: parental HEK293 nonspecific activity of TRPC6 modulators. shares compounds with TRPC6 inhibitor. membrane potential dye fluorescence. membrane potential signal change, % at 10 µM. hit rate 51% among 2,400. AID 488924;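 active means membrane potential signal moves up or down beyond 5 SD from buffer-only wells, on both duplicate plates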
HEK293 MPD ctr 2-2: second counter-screen for TRPC6 modulators: effect in parental HEK293 cells. shares compounds with TRPC6 inhibitor. membrane potential dye fluorescence; after compound, maximal acetylcholine stimulation. inhibition, % at 10 µM. hit rate 14% among 2,400. AID 488926;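 active means membrane potential signal drops by more than 5 SD from the mean control signal, in both duplicate plates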;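 further: plate controls were acetylcholine ECmax control wells for no effect and buffer only wells for full effect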
TRPC4 ctr mod: selectivity of TRPC6 modulators against mouse TRPC4. HEK293 TRPC4/mu-opioid, membrane potential fluorescence. hit rate 69% among 2,400. shares compounds with TRPC6 inhibitor. percent change from control (negative = decrease, positive = increase), % at 10 µM;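 active means membrane potential signal moved up or down beyond 5 SD of buffer control wells, in both duplicate plates, actives on both sides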;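 further: plate controls were assay buffer wells for no effect and DAMGO maximal-effect wells for full effect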
TRPC4 ctr inh 2: second check of whether TRPC6 modulators also affect mouse TRPC4 | shares compounds with TRPC6 inhibitor | HEK293 TRPC4/mu-opioid, membrane potential dye fluorescence; stimulated with maximal-effect DAMGO | inhibition, % at 10 µM | hit rate 55% among 2,400 | AID 488928;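 active means drop in membrane potential signal beyond 5 SD of the control wells in both duplicate plates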;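 further: TRPC4 counter screen for TRPC6 hits run under conditions tuned for TRPC6 not TRPC4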
TRPC6 inh conf: confirmation of mouse TRPC6 inhibitors; shares compounds with TRPC6 inhibitor; HEK293-TRPC6, membrane potential dye, ACh-evoked depolarization; inhibition, % at 10 µM; hit rate 43% among 3,300; AID 488960;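 active means fluorescence ratio falls more than 5 SD below the full-stimulation control mean, in both duplicate runs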;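 further: integrated fluorescence ratio of peak minus minimum over baseline after agonist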
TRPC6 act confirm: confirmation of mouse TRPC6 activators | shares compounds with TRPC6 inhibitor | HEK293-TRPC6 membrane potential dye fluorescence, FDSS | activation, % at 10 µM | hit rate 11% among 2,800 | AID 488961;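 active means ratio signal rise beyond 5 SD above unstimulated control wells' mean, seen in both duplicate runs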;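 further: plate controls were buffer EC0 wells for no effect and acetylcholine ECmax response for full effect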
Active calls of the source: *; i = inactive; / = no result given. Shown are actives, neighbours in structure and some others; about 2.3% of the full set was active somewhere.

SMILES	TRPC6 activator	TRPC4 agonist	TRPC4 PAM	TRPC6 inhibitor	TRPC4 block	HEK293 MPD ctr-2	HEK293 MPD ctr 2-2	TRPC4 ctr mod	TRPC4 ctr inh 2	TRPC6 inh conf	TRPC6 act confirm	others
CCCCc1c(C)c(C#N)c2nc3ccccc3n2c1NCCN(C)C	i	i	i	i	i	/	/	/	/	/	/
COc1ccc(C(C)n2c(C)c3c(C)nnc(C)c3c2C)cc1 (stereo unspecified)	i	i	i	-8.12*	i	-219.5%*	i	-30.0%*	65.0%*	i	i
CNC(=O)CC1C(=O)N(c2ccc(F)cc2)C(=S)N1NC(=O)c1ccc(Cl)cc1 (stereo unspecified)	i	i	i	-5.57*	i	i	i	i	i	i	i
COc1ccc(Nc2ccc(S(=O)(=O)N3CCCCC3)cc2[N+](=O)[O-])cc1	i	i	26*	-5.27*	i	i	i	i	i	i	i
CC(C)N1CCC(=NNC(=O)c2ccccc2[N+](=O)[O-])CC1	i	i	i	i	i	/	/	/	/	/	/
Cc1cccc(-c2nc(NCCCN3CCOCC3)c3ccccc3n2)c1	i	i	i	-9.56*	i	/	/	/	/	79.2%*	i	TRPC4 sel inh 2=38.5%*;TRPC4 spec=-21.2%*;HEK293 MPD ctr 2-1=i;HEK293 MPD ctr-1=-283.5%*
O=C(Cn1nc(Cc2cccnc2)c2ccccc2c1=O)NCc1ccc(F)cc1	i	i	i	i	i	/	/	/	/	/	/
COc1ccc2[nH]c(C(=O)N3CCC(CO)(Cc4cccc(C(F)(F)F)c4)CC3)c(C)c2c1	i	i	i	i	i	/	/	/	/	/	/
CC(C)NC(=S)N1CCN(c2ncccn2)CC1	i	i	i	-5.38*	i	i	i	17.0%*	i	i	i
COc1ccc(NC(=O)c2ccc(S(=O)(=O)C(F)F)cc2)c(OC)c1	i	i	i	i	i	/	/	/	/	/	/
Cc1ccc([N+](=O)[O-])c(OCCCN2CCC(Cc3ccccc3)CC2)c1	i	i	i	-5.17*	i	i	i	i	73.0%*	53.0%*	i
Clc1ccc2c(c1)C(N1CCNCC1)Cc1ccccc1S2 (stereo unspecified)	i	i	i	-5.44*	i	i	i	i	74.0%*	64.0%*	i
Cc1nc(N2CCCCC2)sc1C(=O)c1ccc(SCCO)c([N+](=O)[O-])c1	i	i	i	i	i	/	/	/	/	/	/
CCCCNc1nc2sc3c(c2c(=O)n1-c1cccc(Cl)c1)CCN(C)C3	i	i	i	-6.08*	i	i	i	i	57.5%*	i	i
Cc1ccc(NC(=O)C2CCN(S(=O)(=O)c3ccc4[nH]c(=O)oc4c3)CC2)cc1F	i	i	i	-5.78*	i	i	i	i	i	i	i
Cc1nc2ccc(NC(=O)c3ccc(Cl)c(S(=O)(=O)N(C)c4ccccc4)c3)cc2s1	i	i	i	-5.07*	i	i	i	-26.5%*	i	i	i
CC(=O)NCC1CCN(C(=O)C2CCC(=O)N(CCc3cccc(F)c3)C2)CC1 (stereo unspecified)	i	i	i	i	i	/	/	/	/	/	/
CCN(CC)CCOC(=O)C1c2ccccc2Oc2ccccc21	i	i	i	-9.97*	i	/	/	/	/	81.4%*	/	TRPC4 sel inh 2=i;TRPC4 spec=7.9%*;HEK293 MPD ctr 2-1=28.5%*;HEK293 MPD ctr-1=6.7%*
Cc1ccc(NS(=O)(=O)c2c(C)nc3sccn3c2=O)cc1C	i	i	i	i	i	/	/	/	/	/	/
CCOc1ccc(CNCCN2CCCC2)cc1	i	i	i	i	i	/	/	/	/	/	/
CN(C)CCCNc1oc(-c2ccc(Cl)cc2)nc1C#N	i	i	i	i	i	/	/	/	/	/	/
O=C(NCc1ccccn1)Nc1cccc(F)c1	i	i	i	i	i	/	/	/	/	/	/
COc1cccc(OCC(O)CN2CCN(CCN3C(=O)c4cccc5cccc(c45)C3=O)CC2)c1 (stereo unspecified)	i	i	i	-5.77*	i	i	i	i	71.0%*	54.0%*	i
COc1ccc2nc(C)cc(N3CCN(c4ccccc4)CC3)c2c1	i	i	i	-5.11*	i	-174.5%*	i	-41.0%*	68.5%*	i	i
CCN1CCCC(OC(=O)c2cc(-c3ccccc3Cl)nc3ccccc23)C1 (stereo unspecified)	i	i	22*	-5.5*	i	134.0%*	i	24.5%*	45.0%*	i	/
Fc1ccc(NC(=S)Nc2ccccc2OC(F)F)cc1Cl	i	i	i	-6.47*	i	i	i	i	35.0%*	i	i
CCCN1CCN(C(=O)c2cc(COc3ccc(F)cc3F)on2)CC1	i	i	i	i	i	/	/	/	/	/	/
COc1cccc(OCC(O)CN2CCC(CN3C(=O)c4cccc5cccc(c45)C3=O)CC2)c1 (stereo unspecified)	i	i	i	-10.2*	i	/	/	/	/	i	i	TRPC4 sel inh 2=62.0%*;TRPC4 spec=-14.0%*;HEK293 MPD ctr 2-1=i;HEK293 MPD ctr-1=-138.0%*
